# This is a sample that favours compounds with a hit; in the whole collection about 2% have one here.
# APJ agonist: agonists of human apelin receptor APJ, primary screen, CHO-K1 cells, PathHunter beta-arrestin, luminescence | P35414 | 0% DMSO wells, 100% apelin | activation, % at 20 µM | hit rate 0.11% among 330,000;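 active = activation more than six SD over the plate average, tested at 20 µM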
#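 system = engineered CHO-K1 APJ arrestin reporter cells | input = 1000 cells per well | timing = overnight seeding, 90 min compound at 25 °C, 1 h detection | measured by = enzyme-fragment complementation luminescence | read-out = beta-arrestin recruitment to APJ as agonist activity, luminescent signal | control set = negative DMSO alone, positive Apelin-13 at 10 nM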
# FXN GAA850 act: FXN promoter activators, primary screen, cell-based, luciferase luminescence, HEK293 lucGAA850 | HEK293 lucGAA850 FXN promoter luciferase reporter, 24 h; percent of 10 µM SAHA response | activation, % at 6 µM | hit rate 0.56% among 360,000;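 active = activation above the average of all compounds screened plus 3 SD, cutoff fixed separately per campaign, cut at about 7.5% in these data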
# CXCR6 block: CXCR6 receptor inhibitors, primary screen, cell-based, beta-arrestin, luminescence, CHO-K1 PathHunter, 1536-well; hit rate 0.36% among 360,000; inhibition, % at 20 µM; in the data active = inhibition above about 34%, passing the limit was not always enough;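 also: antagonist mode with CXCL16 agonist at 10 nM final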
# CCR6 antag: CCR6 receptor antagonists, primary screen, cell-based, CHO-K1, luminescence, beta-arrestin, uHTS | C-C chemokine receptor type 6 (Homo sapiens), P51684 | CHO-K1 CCR6 PathHunter beta-arrestin, CCL20-stimulated | inhibition, % at 20 µM | hit rate 0.49% among 340,000;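 active = compounds whose inhibition of the agonist-driven luminescence signal at 20 µM reaches about 50%, limit read from the data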;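 also: cells stimulated with CCL20 at 14 nM final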
# Target sequence (P51684 whole entry, looked up): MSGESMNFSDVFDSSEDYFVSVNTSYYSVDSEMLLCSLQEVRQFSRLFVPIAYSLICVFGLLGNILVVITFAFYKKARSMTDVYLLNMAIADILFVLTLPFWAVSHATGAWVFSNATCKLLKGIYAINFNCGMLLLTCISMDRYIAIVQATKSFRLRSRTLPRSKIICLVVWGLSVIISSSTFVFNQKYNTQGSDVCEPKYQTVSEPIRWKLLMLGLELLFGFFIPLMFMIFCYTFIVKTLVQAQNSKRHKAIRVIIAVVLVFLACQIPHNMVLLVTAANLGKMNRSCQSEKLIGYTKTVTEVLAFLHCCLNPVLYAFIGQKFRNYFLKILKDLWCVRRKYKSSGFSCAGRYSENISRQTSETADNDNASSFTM
# EBI2 antag: EBI2 receptor antagonists, beta-arrestin recruitment, primary screen, cell-based, luminescence, 7a,25-OHC stimulation, uHTS | 7a,25-OHC stimulated | inhibition, % at 5 µM | hit rate 0.81% among 360,000 | AID 651636, 2012; in the data active = inhibition above about 38%;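 also: enzyme fragment complementation signal reports receptor beta-arrestin coupling in cells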
# APJ antagonist: antagonists of human apelin receptor APJ, primary screen, CHO-K1 cells, beta-arrestin complementation, luminescence; P35414; hit rate 0.32% among 330,000; inhibition, % at 20 µM; AID 2521, 2010;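 active = inhibition above about 40% at 20 µM, limit read from the data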;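 also: cells challenged with 10 nM apelin-13 agonist together with compound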
# GAA30 FXN cntr: GAA30 FXN promoter activators, confirmation, counter-screen for GAA850 frataxin promoter activator project, cell-based, luminescence, HEK293, lucGAA30, triplicate | AID 588350, 2011 | activation, % at 6 µM | HEK293 lucGAA30 FXN promoter luciferase, 24 h; DMSO = 0%, 5 µM ipriflavone = 100% | shares compounds with FXN GAA850 act | hit rate 66% among 1,900;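 active = mean activation above the mean of solvent-only control wells plus 3 SD, cut at about 22% in these data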;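 also: counterscreen of GAA850 promoter hits where activity marks nonselective or luminescence artifacts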
# GAA850 confirm: FXN GAA850 promoter activators in reporter cells, confirmation, cell-based, luminescence, HEK293 lucGAA850, triplicate; shares compounds with FXN GAA850 act; HEK293 lucGAA850 FXN promoter luciferase reporter, 24 h; 100% = activation by SAHA; activation, % at 6 µM; hit rate 86% among 1,900; AID 588351, 2011;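 active = mean activation above a set limit taken from the primary screen, cut at about 8% in these data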
# Hits are given with their value; . = inactive; / = not tested or not shown.
SMILES,APJ agonist,FXN GAA850 act,CXCR6 block,CCR6 antag,EBI2 antag,APJ antagonist,GAA30 FXN cntr,GAA850 confirm
CCN1C(=O)N(S(=O)(=O)c2ccc(C)cc2)[C@@H](c2ccccc2)C(C(=O)OC)=C1C,.,.,.,.,.,.,/,/
O=C(CS(=O)(=O)c1ccccc1)N1CCc2ccccc21,.,8.5,.,.,.,.,99,30
O=C(NCC(c1ccc(F)cc1)N1CCOCC1)c1ccc([N+](=O)[O-])o1 (centres undefined),.,.,.,.,.,.,/,/
O=C(c1ccc(S(=O)(=O)N2CCCCCC2)cc1)N1CCN(c2ccccc2)CC1,.,.,.,.,.,.,/,/
COCC(=O)Nc1nnc(-c2ccc(C(C)(C)C)cc2)s1,.,8.3,.,.,.,.,124,37
CCc1sc(C(=O)Nc2ccc3c(c2)OCCO3)cc1Br,.,8.0,.,/,.,.,111,41
CCc1nc2ccc(C(=O)NCCN3CCNC3=O)cn2c1N(C)Cc1ccc(OC)cc1,/,14,.,/,.,/,22,.
Cc1ccc2nc(N/N=C/c3ccco3)cc(C)c2c1,.,8.2,.,.,.,.,104,44
CN(C)c1nc(OCCNC(=O)COc2ccc(Cl)cc2Cl)nc(N(C)C)n1,.,8.3,.,.,.,.,.,.
Nc1nc2cc(Cl)ccc2cc1C(=O)NCCCc1ccccc1,/,/,.,/,.,/,/,/
C(=N\Nc1ccccn1)/c1c[nH]c2ccccc12,.,7.7,.,.,.,.,76,36
CCN(c1ccccc1)c1nc(Cl)nc2c1cnn2C,/,.,.,.,.,/,/,/
COc1ccc(C(=O)N2CCN(Cc3ccccc3)CC2)cc1[N+](=O)[O-],.,.,.,.,.,.,/,/
Cc1nc(/N=C(\N)NC(=O)c2ccccc2)nc2ccccc12,.,8.3,.,.,.,.,97,33
COc1cc2sc3cc(NCC[C@@H]4CCCN4C)ccc3c(=O)c2cc1OC,.,9.9,.,.,.,.,83,42
O=C1CN(c2nc(-c3cccnc3)nc3sc4c(c23)CCCC4)CCN1,.,10,.,.,.,.,.,21
Cn1nc(N)c2ncc(-c3ccc(Cl)cc3)nc21,/,9.7,.,/,.,/,99,30
Cc1cc(NC(=O)NC2(C(F)(F)F)Oc3ccc(Cl)cc3O2)no1 (centres undefined),.,18,.,.,.,.,30,15
Cn1c(=O)c2c(nc(C(O)c3ccccc3)n2C)n(C)c1=O (centres undefined),/,.,.,.,.,/,/,/
COc1cc2sc3cc(NCc4ccc(C)o4)ccc3c(=O)c2cc1OC,.,11,.,.,.,.,109,35
CCn1c2ccccc2c2cc(NC(=O)CSc3nnc(-c4ccccc4OC)n3N)ccc21,.,8.4,.,.,.,.,.,.
CN(CCOc1ccc(Cl)cc1)C(=O)C1CCN(C(=O)c2ccc(F)cc2)CC1,.,.,.,.,.,.,/,/
O=C(O)/C=C/C(=O)NCc1cn(-c2ccccc2)nc1-c1cccc(Br)c1,.,8.2,.,.,.,.,30,13
Cc1cccc(NC(=O)CSCC(=O)Nc2cc(C(F)(F)F)ccc2N2CCOCC2)c1,/,13.7,.,/,.,/,.,9.4
O=C(CC[C@H]1O[C@@H](n2ccc(=O)[nH]c2=O)[C@H](O)[C@@H]1O)NCC1CCCO1 (some centres undefined),/,/,.,/,.,/,/,/
SMILES,APJ agonist,FXN GAA850 act,CXCR6 block,CCR6 antag,EBI2 antag,APJ antagonist,GAA30 FXN cntr,GAA850 confirm
Brc1ccc(/C=N/Nc2ccccn2)cc1,.,9.5,.,.,.,.,105,39
C=CCn1c(SCC(=O)Nc2ccccc2OC)nc2c([nH]c3ccccc32)c1=O,.,13,.,.,.,.,.,12
Cn1c(CNc2ccc(O)cc2)nc2ccccc21,.,8.3,.,.,.,.,86,26
COc1cc2ccccc2cc1C(=O)Nc1ccccc1Cl,.,8.2,.,.,.,.,121,39
COc1cccc(C(=O)NN2C(=S)N(c3ccccc3)C(=O)C2CC(N)=O)c1 (centres undefined),.,7.8,.,.,.,.,107,29
CCOC(=O)C1=C(C)N(C)C(=O)NC1c1c(C)nn(-c2ccc(C)cc2)c1Cl (centres undefined),.,.,.,.,.,.,/,/
Nc1c(C=C2C=CC(=O)C=C2)c(=O)nc2snc(SCc3ccccc3)n12,.,7.7,.,.,.,.,59,15
Cc1ccc2cccc(OCC(=O)Nc3ccc4c(c3)OCO4)c2n1,.,.,.,.,.,.,/,/
OC12CCCCC1C(c1ccc3c(c1)OCO3)N(Cc1cccc(F)c1)CC2 (centres undefined),/,12,.,.,.,/,.,13
Cc1cc(NC(=O)C(C)SCC(=O)Nc2cc(C(F)(F)F)ccc2N2CCCCC2)no1 (centres undefined),.,9.1,.,.,.,.,24.0,16.5
COc1ccccc1Cc1c(-c2ccc(OC)c(OC)c2)nc2c(Cl)cc(C(F)(F)F)cn12,/,/,.,/,.,/,/,/
CN(C)S(=O)(=O)c1ccc(SCC(=O)Nc2cccc(S(=O)(=O)N3CCCC3)c2)nc1,/,.,.,.,.,/,/,/
Cc1cccc(OCc2nnc(SCC(=O)N3CCCC3)o2)c1,.,.,.,.,.,.,/,/
O=C(Nc1ccc(C(=O)N2CCOCC2)cc1)c1ccccc1Cl,/,.,.,/,.,/,/,/
Nc1nc(-c2cccnc2)nc2sc3c(c12)CCCC3,.,10,.,.,.,.,108,53
Cc1ccccc1CSc1nnc2ccc(-c3ccncc3)nn12,.,7.7,.,.,.,.,30,13
COCCNC(=O)NC1(C(F)(F)F)Oc2ccc(Cl)cc2O1 (centres undefined),.,15,.,.,.,.,.,11
